Measured values reported in ChEMBL document CHEMBL5724801, “EUbOPEN Chemogenomics Library - Multiplex” (2024).
“And” between values parts separate entries of the source, which are not always exact repeats. Identical values can stand only once.

System: HEK-293T
Assay: Multiplex assay against HEK293T
Type: toxicity, cell-based
Details: human
Method in brief: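 Live cells carried four stains from seeding: Hoechst33342, BioTracker Green Microtubule Cytoskeleton Dye, MitoTracker Red and Annexin V Alexa Fluor 680. They were imaged on a CQ1 microscope at 37°C and 5% CO2 after compound addition. Using CellPathfinder machine-learning gating, cells were split into Hoechst high-intensity objects or normal cells, normal cells into healthy, pyknosed or fragmented nuclei, and pyknosed cells into mitotic or apoptotic; tubulin, mitochondrial-mass and membrane-permeability phenotypes are per cents of healthy-nucleus cells.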

[1] = 12 h, 1 µM, compound concentration 1 uM
[2] = 12 h, 10 µM, compound concentration 10 uM
[3] = 24 h, 1 µM, compound concentration 1 uM
[4] = 24 h, 10 µM, compound concentration 10 uM
[5] = 48 h, 1 µM, compound concentration 1 uM
[6] = 48 h, 10 µM, compound concentration 10 uM

## CC[C@H](Nc1ncnc2[nH]cnc12)c1nc2cccc(F)c2c(=O)n1-c1ccccc1 [IDELALISIB]
[1]
  Population Apoptotic (%): 9.6% and 7.3%
  Population Fragmented Nuclei (%): 0.69% and 2.22%
  Population Healthy Nuclei (%): 58.33% and 21.67%
  Population Hoechst High Intensity Objects (%): 0%
  Population Membrane Permeable-Phenotype (%): 1.19% and 0%
  Population Mitochondria Different-Phenotype (%): 34.13% and 17.95%
  Population Mitotic Cells (%): 90.4% and 92.7%
  Population Normal (%): 100%
  Population Pyknosed Nuclei (%): 40.97% and 76.11%
  Total Cell Count: 432 and 180
[2]
  Population Apoptotic (%): 16.78% and 14.29%
  Population Fragmented Nuclei (%): 0.89% and 4.58%
  Population Hoechst High Intensity Objects (%): 0%
  Population Membrane Permeable-Phenotype (%): 0% and 7.69%
  Population Mitochondria Different-Phenotype (%): 29.11% and 15.38%
  Population Mitotic Cells (%): 83.22% and 85.71%
  Population Normal (%): 100%
  Population Pyknosed Nuclei (%): 63.84% and 86.93%
  Population Tubulin-Different-Phenotype (%): 34.18% and 38.46%
  Total Cell Count: 224 and 153
[3]
  Population Apoptotic (%): 20.57% and 16.42%
  Population Fragmented Nuclei (%): 1.62% and 1.42%
  Population Healthy Nuclei (%): 75.57% and 35.07%
  Population Hoechst High Intensity Objects (%): 0%
  Population Membrane Permeable-Phenotype (%): 1.07% and 0%
  Population Mitochondria Different-Phenotype (%): 15.42% and 12.16%
  Population Mitotic Cells (%): 79.43% and 83.58%
  Population Normal (%): 100%
  Population Pyknosed Nuclei (%): 22.82% and 63.51%
  Population Tubulin-Different-Phenotype (%): 9.85% and 5.41%
  Total Cell Count: 618 and 211
[4]
  Population Apoptotic (%): 22.55% and 30.43%
  Population Fragmented Nuclei (%): 2.07% and 3.7%
  Population Healthy Nuclei (%): 62.76% and 25.31%
  Population Hoechst High Intensity Objects (%): 0.34% and 0%
  Population Membrane Permeable-Phenotype (%): 2.75% and 2.44%
  Population Mitochondria Different-Phenotype (%): 40.11% and 19.51%
  Population Mitotic Cells (%): 77.45% and 69.57%
  Population Normal (%): 99.66% and 100%
  Population Pyknosed Nuclei (%): 35.17% and 70.99%
  Population Tubulin-Different-Phenotype (%): 61.54% and 26.83%
  Total Cell Count: 291 and 162
[5]
  Population Apoptotic (%): 5.47% and 12.5%
  Population Fragmented Nuclei (%): 2.71% and 1.53%
  Population Healthy Nuclei (%): 87.1% and 67.82%
  Population Hoechst High Intensity Objects (%): 0% and 0.38%
  Population Membrane Permeable-Phenotype (%): 5.58% and 2.26%
  Population Mitochondria Different-Phenotype (%): 15.63% and 14.69%
  Population Mitotic Cells (%): 94.53% and 87.5%
  Population Normal (%): 100% and 99.62%
[6]
  Population Apoptotic (%): 17.44% and 25.24%
  Population Fragmented Nuclei (%): 2.23% and 1.97%
  Population Healthy Nuclei (%): 80.32% and 47.29%
  Population Hoechst High Intensity Objects (%): 0.2% and 0%
  Population Membrane Permeable-Phenotype (%): 6.31% and 1.04%
  Population Mitochondria Different-Phenotype (%): 64.39% and 55.21%
  Population Mitotic Cells (%): 82.56% and 74.76%
  Population Normal (%): 99.8% and 100%
  Population Pyknosed Nuclei (%): 17.44% and 50.74%
  Total Cell Count: 494 and 203

## O=S(=O)(c1ccccc1)c1cnc2c(N3CCNCC3)cccc2c1 [INTEPIRDINE]
[1]
  Population Apoptotic (%): 40% and 50%
  Population Fragmented Nuclei (%): 7%
  Population Healthy Nuclei (%): 80% and 74%
  Population Hoechst High Intensity Objects (%): 7% and 10%
  Population Membrane Permeable-Phenotype (%): 0%
  Population Mitochondria Different-Phenotype (%): 54% and 69%
  Population Mitotic Cells (%): 60% and 50%
  Population Normal (%): 92% and 89%
  Population Pyknosed Nuclei (%): 12% and 17%
  Population Tubulin-Different-Phenotype (%): 43% and 23%
  Total Cell Count: 403 and 336
[2]
  Population Apoptotic (%): 51% and 46%
  Population Fragmented Nuclei (%): 8% and 4%
  Population Healthy Nuclei (%): 72% and 79%
  Population Hoechst High Intensity Objects (%): 10% and 7%
  Population Membrane Permeable-Phenotype (%): 0%
  Population Mitochondria Different-Phenotype (%): 70% and 76%
  Population Mitotic Cells (%): 48% and 53%
  Population Normal (%): 89% and 92%
  Population Pyknosed Nuclei (%): 18% and 15%
  Population Tubulin-Different-Phenotype (%): 58% and 50%
  Total Cell Count: 326 and 349
[3]
  Population Apoptotic (%): 28% and 58%
  Population Fragmented Nuclei (%): 6% and 7%
  Population Healthy Nuclei (%): 80% and 85%
  Population Hoechst High Intensity Objects (%): 5%
  Population Membrane Permeable-Phenotype (%): 0%
  Population Mitochondria Different-Phenotype (%): 35% and 43%
  Population Mitotic Cells (%): 71% and 41%
  Population Normal (%): 94%
  Population Pyknosed Nuclei (%): 12% and 7%
  Population Tubulin-Different-Phenotype (%): 26% and 14%
  Total Cell Count: 530 and 416
[4]
  Population Apoptotic (%): 52% and 51%
  Population Fragmented Nuclei (%): 11% and 9%
  Population Healthy Nuclei (%): 75% and 82%
  Population Hoechst High Intensity Objects (%): 6% and 4%
  Population Membrane Permeable-Phenotype (%): 0%
  Population Mitochondria Different-Phenotype (%): 50% and 61%
  Population Mitotic Cells (%): 47% and 48%
  Population Normal (%): 93% and 95%
  Population Pyknosed Nuclei (%): 12% and 8%
  Population Tubulin-Different-Phenotype (%): 33% and 42%
  Total Cell Count: 439 and 458
[5]
  Population Apoptotic (%): 17% and 25%
  Population Fragmented Nuclei (%): 12% and 13%
  Population Healthy Nuclei (%): 80% and 79%
  Population Hoechst High Intensity Objects (%): 4% and 3%
  Population Membrane Permeable-Phenotype (%): 1% and 0%
  Population Mitochondria Different-Phenotype (%): 25% and 26%
  Population Mitotic Cells (%): 82% and 75%
  Population Normal (%): 95% and 96%
  Population Pyknosed Nuclei (%): 7% and 6%
  Population Tubulin-Different-Phenotype (%): 16% and 12%
  Total Cell Count: 866 and 641
[6]
  Population Apoptotic (%): 40% and 18%
  Population Fragmented Nuclei (%): 14% and 11%
  Population Healthy Nuclei (%): 75% and 82%
  Population Hoechst High Intensity Objects (%): 4%
  Population Membrane Permeable-Phenotype (%): 0%
  Population Mitochondria Different-Phenotype (%): 45% and 38%
  Population Mitotic Cells (%): 59% and 81%
  Population Normal (%): 95%
  Population Pyknosed Nuclei (%): 10% and 5%
  Population Tubulin-Different-Phenotype (%): 30% and 27%
  Total Cell Count: 606 and 673

## C=C(C)[C@H]1CN[C@H](C(=O)O)[C@H]1CC(=O)O [KAINIC ACID]
[1]
  Population Apoptotic (%): 11.5% and 6.48%
  Population Fragmented Nuclei (%): 2.06% and 6.54%
  Population Healthy Nuclei (%): 64.6% and 22.88%
  Population Hoechst High Intensity Objects (%): 0%
  Population Membrane Permeable-Phenotype (%): 0.91% and 0%
  Population Mitochondria Different-Phenotype (%): 37.44% and 14.29%
  Population Mitotic Cells (%): 88.5% and 93.52%
  Population Normal (%): 100%
  Population Pyknosed Nuclei (%): 33.33% and 70.59%
  Total Cell Count: 339 and 153
[2]
  Population Apoptotic (%): 12.5% and 13.33%
  Population Fragmented Nuclei (%): 12.27% and 2.55%
  Population Hoechst High Intensity Objects (%): 0.26% and 0%
  Population Membrane Permeable-Phenotype (%): 0%
  Population Mitochondria Different-Phenotype (%): 22.58% and 24.24%
  Population Mitotic Cells (%): 87.5% and 86.67%
  Population Normal (%): 99.74% and 100%
  Total Cell Count: 384 and 157
[3]
  Population Apoptotic (%): 14% and 18.07%
  Population Fragmented Nuclei (%): 2.44% and 4.97%
  Population Healthy Nuclei (%): 77.19% and 43.48%
  Population Hoechst High Intensity Objects (%): 0%
  Population Membrane Permeable-Phenotype (%): 0.79% and 1.43%
  Population Mitochondria Different-Phenotype (%): 12.14% and 7.14%
  Population Mitotic Cells (%): 86% and 81.93%
  Population Normal (%): 100%
  Population Pyknosed Nuclei (%): 20.37% and 51.55%
  Population Tubulin-Different-Phenotype (%): 8.97% and 5.71%
[4]
  Population Apoptotic (%): 9.33% and 14.16%
  Population Fragmented Nuclei (%): 9.95% and 0%
  Population Healthy Nuclei (%): 77.19% and 40.84%
  Population Hoechst High Intensity Objects (%): 0%
  Population Membrane Permeable-Phenotype (%): 0.22% and 0%
  Population Mitochondria Different-Phenotype (%): 11.33% and 7.69%
  Population Mitotic Cells (%): 90.67% and 85.84%
  Population Normal (%): 100%
  Population Tubulin-Different-Phenotype (%): 4.89% and 1.28%
[5]
  Population Apoptotic (%): 7.41% and 12.12%
  Population Fragmented Nuclei (%): 6.01% and 2.75%
  Population Healthy Nuclei (%): 85.97% and 71.37%
  Population Hoechst High Intensity Objects (%): 0.07% and 0%
  Population Membrane Permeable-Phenotype (%): 5.09% and 4.4%
  Population Mitochondria Different-Phenotype (%): 10.62% and 17.03%
  Population Mitotic Cells (%): 92.59% and 87.88%
  Population Normal (%): 99.93% and 100%
[6]
  Population Apoptotic (%): 13.71% and 22.5%
  Population Fragmented Nuclei (%): 7.14% and 1.13%
  Population Healthy Nuclei (%): 83.02% and 68.8%
  Population Hoechst High Intensity Objects (%): 0% and 0.75%
  Population Membrane Permeable-Phenotype (%): 4.88% and 2.19%
  Population Mitochondria Different-Phenotype (%): 10.71% and 14.75%
  Population Mitotic Cells (%): 86.29% and 77.5%
  Population Normal (%): 100% and 99.25%
